Assay outcomes as filed in PubChem BioAssay.
FN deposition inh: inhibitors of fibronectin matrix deposition, primary screen, AH1F cells, Alexa488-fibronectin fluorescence, plate reader. AH1F fibroblasts, overnight. inhibition, % at 12.6 µM. hit rate 0.086% among 350,000. AID 743247, 2014;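 active = mean inhibition across replicates of 30% or more, regardless of how many single replicates reach that level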;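 note: positive control wells lacked labelled fibronectin entirely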
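Assay system: AH1F fibroblasts assembling fluorescent fibronectin matrix; Amount: 10000 AH1F cells per well; Buffer or medium: DMEM, 2% serum; Probe or stimulus: Alexa488-fibronectin, 24 nM final in well; Doses: single compound dose, delivered by pin transfer; Incubation: 1 h adhesion, overnight exposure; Measured by: fluorescence 485/525 nm; Read-out: fibronectin deposition inhibition.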
FGF22 binding-1: binders of human FGF22 protein, primary screen, FGF22 synaptogenesis inhibitor project, biophysical, thermal shift, single point; Fibroblast growth factor 22 (Homo sapiens), Q9HCT0; recombinant FGF22 thermal shift, SYPRO orange fluorescence; percent of sucrose octasulfate shift, DMSO zero; activity (Tm shift, normalised), % at 9.99 µM; hit rate 1.5% among 340,000; AID 651658, 2012;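 active = mean Tm shift, scaled 0 neutral to 100 positive control, at about 1.3% or above, every replicate too, limit read from the data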
Target sequence (Q9HCT0 whole entry, looked up): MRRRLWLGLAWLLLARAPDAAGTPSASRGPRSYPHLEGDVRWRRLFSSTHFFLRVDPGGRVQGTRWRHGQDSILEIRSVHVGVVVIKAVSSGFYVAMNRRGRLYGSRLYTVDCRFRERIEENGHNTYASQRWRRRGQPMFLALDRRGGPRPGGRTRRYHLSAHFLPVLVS
PGC1a acetyl inh: inhibitors of PGC1a acetylation signal, primary screen, cell-based, U2OS, AlphaScreen, inhibitor mode; inhibition, % at 15.6 µM; AlphaScreen anti-acetyl-lysine; with virally co-expressed GCN5 acetyltransferase; hit rate 0.17% among 350,000;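 active = every replicate shows inhibition of at least 40%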;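 note: 0% = neutral control wells and 100% = positive control wells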
SIRT5 inh: SIRT5 desuccinylase inhibitors, primary screen, biochemical, fluorescence imaging, single point, set 5 | Purified SirT5, succinyl-peptide AMC, trypsin-coupled fluorescence | inhibition, % at 15 µM | hit rate 1.1% among 330,000; in the data active = inhibition above about 15%
Target sequence (Q9NXA8 whole entry, looked up): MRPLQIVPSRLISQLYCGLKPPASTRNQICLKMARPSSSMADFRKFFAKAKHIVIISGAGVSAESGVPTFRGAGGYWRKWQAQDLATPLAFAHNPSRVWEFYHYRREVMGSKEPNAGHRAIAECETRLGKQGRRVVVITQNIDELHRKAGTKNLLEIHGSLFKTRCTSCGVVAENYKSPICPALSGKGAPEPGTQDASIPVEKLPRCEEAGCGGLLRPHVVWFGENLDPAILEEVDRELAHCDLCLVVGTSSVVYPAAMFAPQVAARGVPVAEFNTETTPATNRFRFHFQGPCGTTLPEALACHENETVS
ERAP1 inh: human ERAP1 aminopeptidase inhibitors, primary screen, biochemical, single point, plate reader | hit rate 0.15% among 340,000 | recombinant ERAP1, Leu-AMC fluorescence, 60 min | AID 652197, 2013 | Endoplasmic reticulum aminopeptidase 1 (Homo sapiens), Q9NZ08 | inhibition, % at 10.7 µM;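 active = mean replicate inhibition of at least 30%, or all replicates individually reaching that 30% level; inactive = mean below 30% and not every replicate reaching it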;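 note: 0% = neutral control wells and 100% = L-leucinethiol positive control wells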
FGF22 binding-2: binders of human FGF22 protein, dose response, FGF22 synaptogenesis inhibitor project, biophysical, thermal shift, cherry-pick retest; shares compounds with FGF22 binding-1; recombinant FGF22 thermal shift, SYPRO orange fluorescence; thermal shift activity, °C (ΔTm) at 38 µM; hit rate 2% among 1,000;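 active = fitted rise in melting shift crosses a set limit at or below the top valid dose tested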
SYPRO no-protein: compound-only thermal shift signal without protein, dose response, artefact control for FGF22 binder project, biochemical, cherry-picked samples, RT-PCR instrument; shares compounds with FGF22 binding-1; compound-only SYPRO orange thermal shift counter-screen, no protein; AC50, µM (doses to about 38 µM); hit rate 2% among 1,000;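 active = rising signal whose fitted curve reaches the 0.54 level within the top valid dose, showing a melting point, actives reach about 13 µM in these data; inactive = the rest, including activity in the opposite direction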; note: value is where the raw curve crosses a fixed level and not half-maximal
Numbers without * were called inactive; i = inactive; / = no result given; ! = repeats disagree; [ ] = dose if it differs, or a comment. Only some compounds are listed: those with a hit (about 2.2% of all), similar ones and a draw of the others.

SMILES	FN deposition inh	FGF22 binding-1	PGC1a acetyl inh	SIRT5 inh	ERAP1 inh	FGF22 binding-2	SYPRO no-protein
C[C@@H]1CCCCO[C@@H](CN(C)Cc2ccccc2)[C@H](C)CN([C@@H](C)CO)C(=O)c2cc(NC(=O)Nc3ccc(C(F)(F)F)cc3)ccc2O1	2.4	-0.5	4.7	5.0	-12.8	/	/
Cc1noc(C)c1NC(=O)N(C)C[C@@H]1Oc2ccc(NC(=O)C3CC3)cc2CC(=O)N([C@@H](C)CO)C[C@H]1C	/	-0.1	7.2	0.3	4.5	/	/
O=[N+]([O-])c1cc(CS(=O)(=O)Oc2ccc(Cl)cc2)c(O)c([N+](=O)[O-])c1	-3.5	1.4*	/	6.5	6.1	0.108	i
COC(=O)c1ccc(COc2ccc(/C=C(\C#N)c3nc4ccccc4[nH]3)cc2OC)o1	/	/	-3.0	/	/	/	/
C[C@@H]1CCCCO[C@@H](CN(C)C(=O)C2CCCCC2)[C@@H](C)CN([C@@H](C)CO)C(=O)c2cc(NC(=O)CCC(F)(F)F)ccc2O1	/	-0.3	-8.9	3.2	-0.2	/	/
COc1ccc(N2CCN(Cc3cc(OC)c(O)c([N+](=O)[O-])c3)CC2)cc1	-2.3	/	-3.0	/	/	/	/
CN(C)C(=O)C[C@@H]1CC[C@H]2[C@@H](COC[C@@H](O)CN2CC2CC2)O1	-0.8	0.1	-0.7	0.4	-4.7	/	/
OC[C@@H]1[C@@H](c2ccc(-c3cccnc3)cc2)[C@@H]2CN(Cc3ccccn3)CCCCN12	-4.6	1.5*	2.5	-1.8	-0.6	0.022	i
C[C@H]1CN([C@@H](C)CO)C(=O)c2cc(NC(=O)CCN3CCOCC3)ccc2O[C@H]1CN(C)C(=O)NC1CCCCC1	0.1	3.5*	0.3	0.9	-0.1	0.152[42 µM]	i
CCNc1c(NS(=O)(=O)c2ccc(Br)s2)c(=O)oc2ccccc12	12.7	1.8*	39.3	0.2	1.6	0.043	i
C[C@H](CO)N1C[C@H](C)[C@@H](CN(C)C)Oc2ncc(-c3ccc(C(=O)N(C)C)cc3)cc2C1=O	-2.7	-0.1	-3.4	-10.7	1.6	/	/
COc1ccc(S(=O)(=O)N[C@@H]2C=C[C@H](CC(=O)NCCc3ccccc3)O[C@@H]2CO)cc1	/	1.4*	-0.9	0.7	-0.7	0.093[42 µM]	i
CC(C)NC(=O)N(C)C[C@H]1OCCCC[C@H](C)Oc2ccc(NC(=O)Nc3ccc(F)cc3)cc2C(=O)N([C@@H](C)CO)C[C@H]1C	/	-0.5	-6.0	0.2	-3.8	/	/
NNC(=O)CN1C(=O)C2(OCCO2)c2ccccc21	/	29.6*	/	/	-1.5	0.05	i
COc1ccc(NC(=O)Nc2ccc3c(c2)C(=O)N([C@@H](C)CO)C[C@H](C)[C@H](CN(C)S(=O)(=O)c2cn(C)cn2)O3)cc1	-0.9	0.1	-11.7	-1.2	1.0	/	/
O=C(Nc1ccc(O)cc1)c1cccc(Oc2ccc([N+](=O)[O-])cc2)c1	11.8	3.1*	3.4	-2.5	-2.6	0.156	i
COCC(=O)N1CC(=O)N2[C@H](CO)[C@H](c3ccc(C#Cc4cccnc4)cc3)[C@@H]2C1	/	/	14.4	-1.1	-2.2	/	/
Oc1ccc(-c2cnc3ccccc3n2)cc1	3.8	25.3*	/	2.3	6.1	0.009	i
COc1cccc(NC(=O)N[C@@H]2CC[C@@H](CC(=O)Nc3ccccc3)O[C@H]2CO)c1	-3.9	22.4*	-7.5	1.2	0.1	0.256	i
CCc1nnc(NS(=O)(=O)c2ccc(NC(=O)c3ccc(Br)cc3)cc2)s1	1.7	1.6*	1.4	0.9	-0.4	0.019	i
C[C@H](NC(=O)C[C@@H]1CC[C@@H](NC(=O)Nc2ccc3c(c2)OCO3)[C@@H](CO)O1)c1ccccc1	-9.0	6.9*	4.5	-0.2	1.2	0.068[42 µM]	i
Cn1c(C(=O)N2CCN(C(=O)c3ccco3)CC2)cc2c(=O)n3ccccc3nc21	0.1	/	7.0	/	/	/	/
O=C(CCS(=O)(=O)c1ccccc1)Nc1cccc(-c2nc3ccccc3s2)c1	3.3	1.1	-12.6	0.7	-0.1	/	/
COC(=O)[C@]1(C)N[C@H](c2ccc(-c3ccccc3)cc2)[C@@H]2C(=O)N(C)C(=O)[C@@H]21	-21.4	8.1*	24.4	-4.9	-0.9	-0.025	i
COc1cccc(S(=O)(=O)Nc2ccc3c(c2)[C@@H]2C[C@H](CC(=O)NC4CCCCC4)O[C@@H](CO)[C@@H]2O3)c1	5.8	1.6*	-3.4	3.2	-5.2	0.139	i
SMILES	FN deposition inh	FGF22 binding-1	PGC1a acetyl inh	SIRT5 inh	ERAP1 inh	FGF22 binding-2	SYPRO no-protein
CNC(=O)C[C@@H]1CC[C@@H]2[C@H](COc3ccc(NC(=O)c4cccc(F)c4)cc3C(=O)N2C)O1	2.2	15.9*!	-6.1	0.9	-0.7	0	i
COc1ccc(S(=O)(=O)Nc2ccc3c(c2)CC(=O)N([C@@H](C)CO)C[C@@H](C)[C@@H](CN(C)CC2CCCCC2)O3)cc1	/	-0.1	-5.5	13.3	-0.8	/	/
CNC(=S)N(Cc1ccc(OC)cc1)C1CC(=O)N(c2ccc(C(=O)OC)cc2)C1=O (stereo not given)	-5.1	2.2*	/	1.0	2.0	-0.043	i
CN(C)CCN1C(=O)C2C3C=CC(C3)C2C1=O (stereo not given)	12.5	14.8*	/	-14.7	-2.8	-0.047	i
CNC(=O)C[C@@H]1CC[C@@H]2[C@@H](COc3ccc(NS(=O)(=O)c4ccccc4C)cc3C(=O)N2C)O1	-25.3	19.7*	1.7	-5.0	-1.1	-0.018[42 µM]	i
COc1ccc(NC(=O)N(C)C[C@H]2Oc3ccc(NS(=O)(=O)c4ccc(Cl)cc4)cc3C(=O)N([C@H](C)CO)C[C@H]2C)cc1	-5.1	1.4*	/	1.6	1.5	-0.034[42 µM]	i
C/C(=N\NC(=O)COc1ccc(C)cc1C(C)C)c1cc2ccccc2o1	-3.5	20.2*	/	-4.7	-3.8	-0.056	i
COc1ccc(C(=O)Nc2cc(Cl)ccc2N2CCOCC2)cc1S(=O)(=O)N1CCOCC1	0.8	0.4	/	-1.0	-1.5	/	/
O=C(C[C@@H]1CC[C@H](NC(=O)c2ccc3c(c2)OCO3)[C@H](CO)O1)NCc1ccc(Oc2ccccc2)cc1	-6.8	16.1*	-8.9	-2.6	4.5	0.343[42 µM]	i
Cc1ccccc1NCC(=O)N/N=C\C=C\c1cccc([N+](=O)[O-])c1	0.9	1.5*	/	-1.8	2.9	-0.104	i
Cc1ccc(S(=O)(=O)Nc2cccc3c2O[C@@H](CN(C)Cc2ccc(C(=O)Nc4ccccc4N)cc2)[C@H](C)CN([C@@H](C)CO)C3=O)cc1	/	-0.1	7.5	-8.1	/	/	/
